The subject of the data set is MS2 coat protein. In words: apparent Kd, MS2 coat protein; higher = weaker binding; RNA-MaP array; FMN 200 µM where present. The method in brief: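 Green signal was scaled to red-channel RNA signal and control-cluster median Fmax, and the apparent Kd was taken as the median of filtered per-cluster binding-curve fits. The binding series used SNAP-549-labelled MS2 coat protein from 0.7 or 1.5 nM, doubling to 3 µM, on designs transcribed by stalled E. coli RNA polymerase on Illumina sequencing-chip clusters. Each series ran without and then with constant ligand in 100 mM Tris-HCl pH 7.5, 80 mM KCl, 4 mM MgCl2, BSA, DTT, yeast tRNA and Tween-20.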

Where [1] appears, read: designed as: ON switch for flavin mononucleotide, no ligand.
Where [2] appears, read: ligand present: flavin mononucleotide, designed as: ON switch for flavin mononucleotide.
Setting [3] is: designed as: OFF switch for flavin mononucleotide, no ligand.
Where [4] appears, read: ligand present: flavin mononucleotide, designed as: OFF switch for flavin mononucleotide.

By apparent Kd is commonly meant the concentration giving half-maximal binding under the conditions of the assay. On to “CCUAAGGACACAGGAUAUAGCGUGAUGGCUGGACUCCAACGGCGAGCGGCGCUAGAAGGGUGACCACAUGAGGAUCACCCAUGU”, for which the “apparent Kd” value came out at 496 nM under setting [1] and 195 nM under setting [2].
Taken in the same sequence, the figures for “GACACUAUGUUUGUCAGAUAGAGAGAGGAUAUGGGUCAUGAGACAUGAGGAUCACCCAUGUUUAAUCAGAAGGCUCGAGUACGA” were 30.7 nM and 15.6 nM.
As to “CUAUUCCGAGGAUAUACAUGAGGAUCACCCAUGUCGGGCCUCCGCGUUUCGCGCCUCAGUAGAAGGCGGGUUUC”, the “apparent Kd” value is 20.4 nM under setting [3] and 25.9 nM under setting [4].
On to “AAACACGGACAUGAGGAUCACCCAUGUGGCGAAAGCCUUGGGAGAAGGCAGUAUGCAAAGCAUUCUGAGGAUAUCCAUACCGUG”, for which the “apparent Kd” value stood at 18.4 nM under setting [1] and 6.63 nM under setting [2].
On to “UUUGAGUGAGGAUAUUGCACCUCUGGGUCACCUCAGAGGUUUGAGAAGGCACAUGAGGAUCACCCAUGUUCCGC”, for which the “apparent Kd” value under setting [3] came to 19.7 nM and the “apparent Kd” value under setting [4] is 32.2 nM.
On to “CGCUGUCUCGCAGGAUAUGCAUUGGAUUACAAUGCAGAAGGGCGAUUACAUGAGGAUCACCCAUGUGUUGACAGUGAAGAAUAG”, for which the “apparent Kd” value is, setting by setting: under setting [1], 96.6 nM; under setting [2], 22.2 nM.
In the same order, the values of “GCAGAACAUGAGGAUCACCCAUGUCUCUAAAGUCGAGGAUAUGGGCAGGUUAUAUCCGAACCAGAAGGCGAUCUGC” are 127 nM and 43.8 nM.
For “AUAUUUGUGUAGAAGGUACGUGAUUAGUCAUAGUAAGGAUAUACUGACAUGAGGAUCACCCAUGUAUAAAUAGUUAAAUGUUCU”, the “apparent Kd” value under setting [1] was found to be 14.4 nM and the “apparent Kd” value under setting [2] turned out to be 8.52 nM.
Consider “UUCAGACAUGAGGAUCACCCAUGUGAGGAUAUGAUGCGAUCGUCGAAAGACGAUAGCAUCAGAAGGCACAAAUG”, for which the “apparent Kd” value is, setting by setting: under setting [3], 103 nM; under setting [4], 156 nM.
Consider “UGGUACUAGGGAGGAUAUGGGAAGAUACAUGAGGAUCACCCAUGUUUAAGAAUGCCGAGAUGCAACUAGAAGGCCCUAGUACCU”, for which the “apparent Kd” value runs as follows: under setting [1], 371 nM; under setting [2], 21.9 nM.
As for “GUAUGAGCGAUAGGAUAUACUGAGAUUGAAUGGGUAGAAGGAUCUCUUGUGGGAAAGACAUGAGGAUCACCCAUGUCACGGGCC”, the “apparent Kd” value was 122 nM under setting [1] and 130 nM under setting [2].
In the same order, the values of “AAAAAACAUGAGGAUCACCCAUGUCCAAAAAAAAAAGGAUAUGCAAAAAAAAAAAAAAAAGCAGAAGGUUUAAAAA” are 68.4 nM and 74.7 nM.
In the case of “AAUAACAGAGGAUAUACAAAAAUAAAAGGAAACAAAAGAAAACAUGAGGAUCACCCAUGUAGAAGGCUGAAUAA”, the “apparent Kd” value came to 21.1 nM under setting [3] and 18.9 nM under setting [4].
For “UAUUAACACGAAGGAUAUGGUUACAUGAGGAUCACCCAUGUAUGUAUAUUGAUCCAGAUUUUUGACCAGAAGGUCGUGAGUAAA”, the “apparent Kd” value was determined as 108 nM under setting [3] and 285 nM under setting [4].
In the same order, the values of “AACUGUCUAAAGGAUAUGCUGGAUUAAUAUCUGGCAGAAGGUUGGACAUGAGGAUCACCCAUGUAAAUACUACC” are 21.6 nM and 70.1 nM.
Turning to “UUGAAUUGAAACAUGAGGAUCACCCAUGUGUCAUAAUUGACAUAGGAUAUGUUUAUACUUUUAAAAUAGAAGGAUGACGAUACU”, the “apparent Kd” value turned out to be 13.8 nM under setting [1] and 11.8 nM under setting [2].
As to “CUUUUGUGAGGAUAUUGGUAGUAAAUGAAUAAAAUUAUUACCGAGAAGGUACAUGAGGAUCACCCAUGUUCCUC”, the “apparent Kd” value under setting [3] amounted to 19.4 nM and the “apparent Kd” value under setting [4] was determined as 27.9 nM.
For the sequence “UCCACUGCUGAGAAGGGAUACGUGUGGUUCGCAUCAGGAUAUCGAUACAGUGCAGCAUGAGGACAUGAGGAUCACCCAUGUAUU”, the “apparent Kd” value was determined as 24.6 nM under setting [1] and 13.4 nM under setting [2].
Turning to “AUGUACCGGUGAGGAUAUUUUUAAUAGAGCUUUAUGAUAUACAUGAGGAUCACCCAUGUUACGUUAAAGAAGGCAUCGGAUUAA”, the “apparent Kd” value stood at 21 nM under setting [3] and 15.9 nM under setting [4].
Taken in the same sequence, the figures for “GCGUACAUAUCAGGAUAUCAUUGUAUUGUUUAACUCAGUGUAUACAUGAGGAUCACCCAUGUUCUUGAGAAGGGAUUACUACGC” were 14.1 nM and 15.4 nM.
Taken in the same sequence, the figures for “CUAUGCGGAAUAGGAUAUUCAUUCAUGAGGAUAGAAGAAGGGUUACAUGAGGAUCACCCAUGUAUACACAUGAGGAUCCCUUAC” were 162 nM and 181 nM.
For the sequence “GAUUGACGACAAUUACAUGAGGAUCACCCAUGUUGUAGUAUGCAGGAUAUGUGGUAUAUUAUUUAACAGAAGGGCAAUAAUUUU”, the “apparent Kd” value is, setting by setting: under setting [1], 81 nM; under setting [2], 42.4 nM.
Take “AUUCAACAUGAGGAUCACCCAUGUGAGGAUAUCGUAUACUACUGUUGCAAUACUUAGACGAGAAGGCACACCGU”: the “apparent Kd” value came to 18.9 nM under setting [3] and 25.1 nM under setting [4].
“UUAGAAUUGCAAGGAUAUCUAAUUUAGAUAGUAAGAGAAGGUGCUUGAUAGUUACAUGAGGAUCACCCAUGUUUUUGGGUUUAU”: the “apparent Kd” value under setting [1] was 545 nM and the “apparent Kd” value under setting [2] amounted to 412 nM.
